# Assay results as given in ChEMBL document CHEMBL2086366, “Chemical optimization of new ligands of the low-density lipoprotein receptor as potential vectors for central nervous system targeting” (J Med Chem, 2012).
# *1 amine or outer side, *2 acyl side, *3 side chain or, on linkers, in order; H or OH if unused. Where a SMILES comes first, the peptide text is derived from it. Bridges are numbered along the chain shown (N, C = ends). [ ]: non-standard residue; d: D form. X1 = CSCC[C@@H](C(=O)[*:2])N(C[C@@H](CS[*:3])NC(C)=O)[*:1]
# Target: Low-density lipoprotein receptor (Homo sapiens) (UniProt P01130)
# Experiment: Displacement of S-tagged Ac-DSGL[CMPRLRGC]cDPR-NH2 from human DsRed2-fused LDLR expressed in CHO cells at 10 uM after 1 hr by FRET assay
# Type: cell-based
# Method in brief: (§1)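 CHO cells stably expressing hLDLR-DsRed2 (Ham-F12, 5% FBS, Geneticin) at 800 000 cells/well were incubated in triplicate with S-tagged reference peptide (10 μM) plus test peptide (10 μM) in Ham-F12/1% BSA, 1 h, 37 °C. Scrambled and untagged peptide controls were included; values are means of at least three points.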
# Sequence of Low-density lipoprotein receptor (Homo sapiens) (P01130 whole entry, the tested form may be a part): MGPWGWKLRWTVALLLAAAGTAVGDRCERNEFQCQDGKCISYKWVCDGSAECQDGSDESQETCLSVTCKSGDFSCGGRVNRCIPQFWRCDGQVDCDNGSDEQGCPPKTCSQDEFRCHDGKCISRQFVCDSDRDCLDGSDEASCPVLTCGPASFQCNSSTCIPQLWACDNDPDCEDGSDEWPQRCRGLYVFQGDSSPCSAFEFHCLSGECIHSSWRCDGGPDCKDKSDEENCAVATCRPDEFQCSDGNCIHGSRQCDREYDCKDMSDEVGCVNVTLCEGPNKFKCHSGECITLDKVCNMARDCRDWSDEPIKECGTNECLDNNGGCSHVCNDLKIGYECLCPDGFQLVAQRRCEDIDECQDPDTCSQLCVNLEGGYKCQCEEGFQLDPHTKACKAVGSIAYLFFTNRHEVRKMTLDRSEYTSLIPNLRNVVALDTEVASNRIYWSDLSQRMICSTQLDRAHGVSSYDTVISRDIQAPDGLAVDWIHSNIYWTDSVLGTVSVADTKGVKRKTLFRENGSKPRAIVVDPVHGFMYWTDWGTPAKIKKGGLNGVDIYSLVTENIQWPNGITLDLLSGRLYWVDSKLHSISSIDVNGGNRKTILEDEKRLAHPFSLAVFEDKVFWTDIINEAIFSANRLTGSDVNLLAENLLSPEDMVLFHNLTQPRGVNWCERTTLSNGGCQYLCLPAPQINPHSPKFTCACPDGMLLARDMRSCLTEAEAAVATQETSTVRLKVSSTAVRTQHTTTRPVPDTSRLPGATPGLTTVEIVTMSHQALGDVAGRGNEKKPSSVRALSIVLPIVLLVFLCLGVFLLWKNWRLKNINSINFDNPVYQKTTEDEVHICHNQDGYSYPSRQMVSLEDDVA
row,Molecule,inhibition [%]
1,CSCC[C@@H]1NC(=O)[C@@H](NC(=O)[C@H](CC(C)C)NC(=O)[C@H](C)NC(=O)[C@H](CO)NC(=O)[C@H](CC(=O)O)NC(C)=O)CSSC[C@@H](C(=O)N[C@@H](CC(=O)O)C(=O)N2CCC[C@H]2C(=O)N[C@@H](CCCNC(=N)N)C(N)=O)NC(=O)CNC(=O)[C@H](CCCNC(=N)N)NC(=O)[C@H](CC(C)C)NC(=O)[C@H](CCCNC(=N)N)NC(=O)[C@@H]2CCCN2C1=O (Ac-DSALCMPRLRGCDPR-NH2; disulfide 5-12),58
2,CSCC[C@@H]1NC(=O)[C@@H](NC(=O)[C@H](C)NC(=O)CNC(=O)[C@H](CO)NC(=O)[C@H](CC(=O)O)NC(C)=O)CSSC[C@@H](C(=O)N[C@@H](CC(=O)O)C(=O)N2CCC[C@H]2C(=O)N[C@@H](CCCNC(=N)N)C(N)=O)NC(=O)CNC(=O)[C@H](CCCNC(=N)N)NC(=O)[C@H](CC(C)C)NC(=O)[C@H](CCCNC(=N)N)NC(=O)[C@@H]2CCCN2C1=O (Ac-DSGACMPRLRGCDPR-NH2; disulfide 5-12),64
3,CSCC[C@H](NC(=O)[C@H](CS)NC(=O)[C@H](CC(C)C)NC(=O)CNC(=O)[C@H](CO)NC(=O)[C@H](CC(=O)O)NC(C)=O)C(=O)N1CCC[C@H]1C(=O)N[C@@H](CCCNC(=N)N)C(=O)N[C@@H](CC(C)C)C(=O)N[C@@H](CCCNC(=N)N)C(=O)NCC(=O)N[C@@H](CS)C(=O)N[C@@H](CC(=O)O)C(=O)N1CCC[C@H]1C(=O)N[C@@H](CCCNC(=N)N)C(N)=O,50
4,CC(=O)N[C@@H](CC(=O)O)C(=O)N[C@@H](CO)C(=O)NCC(=O)N[C@@H](CC(C)C)C(=O)N[C@H]1CSSC[C@@H](C(=O)N[C@@H](CC(=O)O)C(=O)N2CCC[C@H]2C(=O)N[C@@H](CCCNC(=N)N)C(N)=O)NC(=O)CNC(=O)[C@H](CCCNC(=N)N)NC(=O)[C@H](CC(C)C)NC(=O)[C@H](CCCNC(=N)N)NC(=O)[C@@H]2CCCN2C(=O)[C@H](C)NC1=O (Ac-DSGLCAPRLRGCDPR-NH2; disulfide 5-12),0
5,Ac-DSGLCMPRLRGADPR-NH2,0
6,Ac-DSGLSMPRLRGSDPR-NH2,0
7,CSCC[C@@H]1NC(=O)[C@@H](NC(=O)[C@H](CC(C)C)NC(=O)CNC(=O)[C@H](C)NC(=O)[C@H](CC(=O)O)NC(C)=O)CSSC[C@@H](C(=O)N[C@@H](CC(=O)O)C(=O)N2CCC[C@H]2C(=O)N[C@@H](CCCNC(=N)N)C(N)=O)NC(=O)CNC(=O)[C@H](CCCNC(=N)N)NC(=O)[C@H](CC(C)C)NC(=O)[C@H](CCCNC(=N)N)NC(=O)[C@@H]2CCCN2C1=O (Ac-DAGLCMPRLRGCDPR-NH2; disulfide 5-12),20
8,CSCC[C@@H]1NC(=O)[C@@H](NC(=O)[C@H](CC(C)C)NC(=O)CNC(=O)[C@H](CO)NC(=O)[C@H](CC(=O)O)NC(C)=O)CSSC[C@@H](C(=O)N[C@@H](CC(=O)O)C(=O)N2CCC[C@H]2C(=O)N[C@@H](CCCNC(=N)N)C(N)=O)NC(=O)CNC(=O)[C@H](CCCNC(=N)N)NC(=O)[C@H](CC(C)C)NC(=O)[C@H](CCCNC(=N)N)NC(=O)[C@@H]2CCCN2C1=O,55
9,CSCC[C@@H]1NC(=O)[C@@H](NC(C)=O)CSC[C@@H](C(N)=O)NC(=O)[C@H](CCCNC(=N)N)NC(=O)[C@@H]2CCCN2C1=O,0
10,CSCC[C@@H]1NC(=O)[C@@H](NC(C)=O)CSSC[C@@H](C(N)=O)NC(=O)CNC(=O)[C@H](CCCNC(=N)N)NC(=O)[C@@H]2CCCN2C1=O (Ac-CMPRGC-NH2; disulfide 1-6),39
11,CSCC[C@@H]1NC(=O)[C@@H](NC(=O)[C@H](CC(C)C)NC(=O)CNC(=O)[C@H](CO)NC(=O)[C@H](CC(=O)O)NC(C)=O)CSSC[C@@H](C(=O)N[C@@H](CC(=O)O)C(=O)N2CCC[C@H]2C(=O)N[C@@H](CCCNC(=N)N)C(N)=O)NC(=O)[C@H](C)NC(=O)[C@H](CCCNC(=N)N)NC(=O)[C@H](CC(C)C)NC(=O)[C@H](CCCNC(=N)N)NC(=O)[C@@H]2CCCN2C1=O (Ac-DSGLCMPRLRACDPR-NH2; disulfide 5-12),20

# Target: Low-density lipoprotein receptor (Homo sapiens) (UniProt P01130)
# Experiment: Displacement of S-tagged Ac-[cMPRLRGC]c-NH2 from human DsRed2-fused LDLR expressed in CHO cells at 10 uM after 1 hr by FRET assay
# Type: cell-based
# Method in brief: as §1
row,Molecule,inhibition [%]
1,CSCC[C@@H]1NC(=O)[C@H](NC(C)=O)CSSC[C@@H](C(N)=O)NC(=O)CNC(=O)[C@H](CCCN)NC(=O)[C@H](CC(C)C)NC(=O)[C@H](CCCNC(=N)N)NC(=O)[C@@H]2CCCN2C1=O,0
2,CSCC[C@@H]1NC(=O)[C@H](NC(C)=O)CSSC[C@@H](C(N)=O)NC(=O)CNC(=O)[C@H](CCCN)NC(=O)[C@H](CC(C)C)NC(=O)[C@H](CCCN)NC(=O)[C@@H]2CCCN2C1=O,31
3,CSCC[C@H](NC(=O)[C@@H]1CCCN1C(=O)[C@H]1CSSC[C@H](N)C(=O)NCC(=O)N[C@@H](CCCNC(=N)N)C(=O)N[C@@H](CC(C)C)C(=O)N[C@@H](CCCNC(=N)N)C(=O)N1)C(=O)NC(C)=O,34
4,CSCC[C@@H]1NC(=O)[C@H](NC(C)=O)CSSC[C@@H](C(N)=O)NC(=O)CNC(=O)[C@H](CCCNC(=N)N)NC(=O)[C@H](CC(C)C)NC[C@H](CCCNC(=N)N)NC(=O)[C@@H]2CCCN2C1=O,58
5,CSCC[C@H](NC(=O)[C@H]1CSSC[C@H](N)C(=O)NCC(=O)N[C@@H](CCCNC(=N)N)C(=O)N[C@@H](CC(C)C)C(=O)N[C@@H](CCCNC(=N)N)C(=O)N2CCC[C@H]2C(=O)N1)C(=O)NC(C)=O,28
6,CSCC[C@@H]1NC(=O)[C@H](NC(C)=O)C/C=C\C[C@@H](C(N)=O)NC(=O)CNC(=O)[C@H](CCCNC(=N)N)NC(=O)[C@H](CC(C)C)NC(=O)[C@H](CCCNC(=N)N)NC(=O)[C@@H]2CCCN2C1=O,22
7,CSCC[C@H]1CN2CCC[C@H]2C(=O)N[C@@H](CCCNC(=N)N)C(=O)N[C@@H](CC(C)C)C(=O)N[C@@H](CCCNC(=N)N)C(=O)NCC(=O)N[C@H](C(N)=O)CSSC[C@@H](NC(C)=O)C(=O)N1,33
8,CSCC[C@@H]1NC[C@H](NC(C)=O)CSSC[C@@H](C(N)=O)NC(=O)CNC(=O)[C@H](CCCNC(=N)N)NC(=O)[C@H](CC(C)C)NC(=O)[C@H](CCCNC(=N)N)NC(=O)[C@@H]2CCCN2C1=O (H-[X1]PRLRGC-NH2; disulfide 1-7),37
9,CSCC[C@@H]1NC(=O)[C@H](NC(C)=O)CSSC[C@@H](C(N)=O)NC(=O)CNC(=O)[C@H](CCCNC(=N)N)NC(=O)[C@H](CC(C)C)NC(=O)[C@H](CCCNC(=N)N)NC(=O)c2ccccc2NC1=O,0
10,CSCC[C@@H]1NC(=O)[C@H](NC(C)=O)CSSC[C@@H](C(N)=O)NC(=O)CNC(=O)[C@H](CCCNC(=N)N)NC(=O)[C@H](CC(C)C)NC(=O)[C@H](CCCN)NC(=O)[C@@H]2CCCN2C1=O,28
11,CSCC[C@@H]1NC(=O)[C@H](NC(C)=O)CSSC[C@@H](C(N)=O)NC(=O)CNC(=O)[C@H](CCCNC(=N)N)NC(=O)[C@H](CC(C)C)NC(=O)[C@H](CCCNC(=N)N)NC[C@@H]2CCCN2C1=O,0
12,CSCC[C@@H]1NC(=O)[C@H](NC(C)=O)Cc2cn(nn2)CC[C@@H](C(N)=O)NC(=O)CNC(=O)[C@H](CCCNC(=N)N)NC(=O)[C@H](CC(C)C)NC(=O)[C@H](CCCNC(=N)N)NC(=O)[C@@H]2CCCN2C1=O,13
13,"CSCCC1NC(=O)[C@H](NC(C)=O)CNC(=O)C[C@@H](C(N)=O)NC(=O)CNC(=O)[C@H](CCCNC(=N)N)NC(=O)[C@H](CC(C)C)NC(=O)[C@H](CCCNC(=N)N)NC(=O)[C@@H]2CCCN2C1=O (single isomer, unassigned)",12
14,CSCC[C@@H]1NC(=O)[C@H](NC(C)=O)CSSC[C@@H](C(N)=O)NC(=O)CNC(=O)[C@H](CCCNC(=N)N)NC(=O)[C@H](CC(C)C)NC(=O)[C@H](CCCNC(=N)N)NC(=O)[C@@H]2c3ccccc3CCN2C1=O,21
15,CSCC[C@@H]1NC(=O)C(NC(C)=O)CSCC(C(N)=O)NC(=O)CNC(=O)[C@H](CCCNC(=N)N)NC(=O)[C@H](CC(C)C)NC(=O)[C@H](CCCNC(=N)N)NC(=O)[C@@H]2CCCN2C1=O (mixture of isomers),41
16,COCC[C@@H]1NC(=O)[C@H](NC(C)=O)CSSC[C@@H](C(N)=O)NC(=O)CNC(=O)[C@H](CCCNC(=N)N)NC(=O)[C@H](CC(C)C)NC(=O)[C@H](CCCNC(=N)N)NC(=O)[C@@H]2CCCN2C1=O,0
17,CSCC[C@@H]1NC(=O)[C@H](NC(C)=O)CSSC[C@@H](C(N)=O)NC(=O)CNC(=O)[C@H](CCCNC(=N)N)NC[C@H](CC(C)C)NC(=O)[C@H](CCCNC(=N)N)NC(=O)[C@@H]2CCCN2C1=O,40
18,CSCC[C@@H]1NC(=O)[C@H](NC(C)=O)CSSC[C@@H](C(N)=O)NC(=O)CNC(=O)[C@H](CCCNC(=N)N)NC(=O)[C@H](CC(C)C)NC(=O)[C@H](CCCNC(=N)N)NC(=O)CN(C)C1=O,22
19,CSCC[C@@H]1NC(=O)[C@H](NC(C)=O)CNC(=N)NC[C@@H](C(N)=O)NC(=O)CNC(=O)[C@H](CCCNC(=N)N)NC(=O)[C@H](CC(C)C)NC(=O)[C@H](CCCNC(=N)N)NC(=O)[C@@H]2CCCN2C1=O,0
20,CSCC[C@@H]1NC(=O)[C@H](NC(C)=O)CSSC[C@@H](C(N)=O)NC(=O)[C@@H](C)NC(=O)[C@H](CCCNC(=N)N)NC(=O)[C@H](CC(C)C)NC(=O)[C@H](CCCNC(=N)N)NC(=O)[C@@H]2CCCN2C1=O,54
21,CSCC[C@H](NC(=O)[C@@H]1CCCN1C(=O)[C@@H](CCCNC(=N)N)[C@H]1CSSC[C@H](N)C(=O)NCC(=O)N[C@@H](CCCNC(=N)N)C(=O)N[C@@H](CC(C)C)C(=O)N1)C(=O)NC(C)=O,34
22,CC(=O)N[C@@H]1CSSC[C@@H](C(N)=O)NC(=O)CNC(=O)[C@H](CCCNC(=N)N)NC(=O)[C@H](CC(C)C)NC(=O)[C@H](CCCNC(=N)N)NC(=O)[C@@H]2CCCN2C(=O)[C@H](Cc2cccs2)NC1=O,0
23,CC(=O)N[C@@H]1CSSC[C@@H](C(N)=O)NC(=O)CNC(=O)[C@H](CCCNC(=N)N)NC(=O)[C@H](CC(C)C)NC(=O)[C@H](CCCNC(=N)N)NC(=O)[C@@H]2CCCN2C(=O)[C@@H]2CSCN2C1=O,0
